This note sets out measurements from publication PMC9121347 (Bioconjugate Chemistry, 2022).

In one data set the test system is AD (APP/PS1) mice. In words: Dynamic microPET/CT imaging, AD mice. The format is in vivo, mouse. The conditions noted are these: AD (APP/PS1) vs normal (B6SJL) mice; any time point.
In data set [1] the test system is phosphorylation of Akt in hCMEC/D3 monolayers. It counts as cell-based, human. The following applies: 100 nM, 20 min, 37 °C in DMEM, Western blot, n = 3. In short, it runs like this: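 hCMEC/D3 monolayers treated ± test compound (100 nM) in DMEM, 20 min, 37 °C, washed thrice with PBS, lysed in RIPA with protease/phosphatase inhibitors, protein by BCA. […] Blocked in 5% milk; anti-vinculin, Akt, p-Akt (S473) at 1:1000 overnight at 4 °C; dye-conjugated secondary at 1:2000, 1 h RT. p-AKT/AKT ratio, mean ± SD, unpaired t-test.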
Background: Immunoblotting shows a protein as a band on a membrane.

For the compound `CNc1ccc(-c2nc3ccc(O)cc3s2)cc1` [[^11C]PIB, N-methyl [^11C] 2-(4′-methylaminophenyl)-6-hydroxy-benzothiazole], the “difference in uptake between normal and AD groups (brain and heart)” value with AD (APP/PS1) mice was “neither of them showed any significant difference in the uptake between normal and AD groups at any time point”. `[18F]c1ccc(-c2ccc3c(c2)[nH]c2ccncc23)cn1` [[^18F]AV1451, 7-(6-[^18F]fluoropyridin-3-yl)-5H-pyrido[4,3-b]indole]: the “difference in uptake between normal and AD groups (brain and heart)” value in the data set on AD (APP/PS1) mice is “neither of them showed any significant difference in the uptake between normal and AD groups at any time point”. With “NOTA-insulin: insulin with p-SCN-Bn-NOTA linked to the lysine residue of chain B; labeling precursor”, in data set [1], the “phosphorylation of Akt (p-AKT/AKT ratio)” value is reported as “stimulated the phosphorylation of Akt”.
